OX1R antag-1 – antagonists of human orexin 1 receptor (OX1R) | Orexin/Hypocretin receptor type 1 (Homo sapiens), O43613 | OX1R-expressing cells, FRET antagonist read-out | inhibition, % at 6.6 µM | actives 1.8% (n = 330,000); in the data active = inhibition mostly above about 38%, no sharp cut-off; inactive = mostly below about 40%;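 note: 0% = agonist challenge alone and 100% = reference antagonist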
Target sequence (O43613 whole entry, looked up): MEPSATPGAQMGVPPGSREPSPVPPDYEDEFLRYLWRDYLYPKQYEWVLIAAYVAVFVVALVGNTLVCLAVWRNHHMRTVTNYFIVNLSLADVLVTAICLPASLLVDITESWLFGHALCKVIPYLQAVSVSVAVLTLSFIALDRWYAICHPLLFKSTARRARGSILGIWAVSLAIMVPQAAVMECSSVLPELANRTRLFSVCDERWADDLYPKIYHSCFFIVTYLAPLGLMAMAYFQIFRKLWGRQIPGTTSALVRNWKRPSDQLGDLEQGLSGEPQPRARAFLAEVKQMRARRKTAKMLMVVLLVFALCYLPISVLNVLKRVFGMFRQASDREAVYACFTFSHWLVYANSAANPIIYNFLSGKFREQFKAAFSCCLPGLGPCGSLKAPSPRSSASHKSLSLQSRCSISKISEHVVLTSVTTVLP
TAAR1 antag – human TAAR1 antagonists, primary screen, Fluo-8 calcium fluorescence, CHO RD-HGA16 cells. inhibition, % at 3 µM. AID 624466, 2012. antagonist. actives 1.5% (n = 360,000);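 active = inhibition above a per-plate cutoff, the mean inhibition of test compounds on that plate plus 3 SD, cut at about 49% in these data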;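 note: 0% = DMSO plus EC80 beta-PEA response and 100% = DMSO alone without agonist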
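Test system – hTAAR1-expressing CHO RD-HGA16 cells, Gα16-coupled · Also added – β-PEA at EC80 concentration, post-compound challenge · Compound – 3 µM, single point · Incubation – dye loading 75 min at 37 °C, then 30 min room temperature · Measured by – Fluo-8 intracellular calcium dye fluorescence, real-time kinetic reads · Benchmarks – vehicle and agonist controls · Replicates – singlicate, one well per test compound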
CHO parental Ca – ATP-evoked calcium signal inhibitors, parental CHO, primary screen, counter-screen for OX1R antagonist project, cell-based, fluorescence, Fluo-8 calcium dye; parental CHO-K1, ATP-induced calcium, Fluo-8 fluorescence; inhibition, % at 5.6 µM; actives 0.63% (n = 330,000);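 active = inhibition above that plate's mean sample inhibition plus 3 SD, cut at about 26% in these data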;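 note: 0% = ATP-challenged DMSO wells and 100% = DMSO wells without ATP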
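Assay system – parental CHO cells · Reagent – ATP stimulus · Detection – intracellular calcium via Fluo-8 no-wash fluorescent dye · Evaluation – percent inhibition of ATP-evoked calcium rise, normalized to controls · Controls – ATP wells versus no-ATP DMSO wells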
OX1R antag-2 – OX1R (HCRTR1) antagonists, primary screen, fluorescence, CHO/OX1R cells, Fluo-8 calcium, orexin A; Orexin/Hypocretin receptor type 1 (Homo sapiens), O43613; Fluo-8 calcium fluorescence; inhibition, % at 5 µM; actives 0.43% (n = 330,000); AID 434989, 2010;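 active = inhibition above its plate's threshold, mean inhibition of all tested compounds on the plate plus 3 SD, cut at about 37% in these data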;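 note: 0% = orexin A challenge wells and 100% = SB-334867-A antagonist wells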
GPR7 antag – GPR7 receptor antagonists, primary screen, cell-based, fluorescence, single concentration; Neuropeptides B/W receptor type 1 (Homo sapiens), P48145; GPR7-expressing cells, fluorescence antagonist assay; inhibition, % at 4.4 µM; actives 1.1% (n = 290,000); in the data active = inhibition above about 16%, passing the limit was not always enough;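 note: cells stimulated with the agonist NPW; 0% = agonist with vehicle and 100% = vehicle without agonist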
TAAR1 agonist – human TAAR1 agonists, primary screen, Fluo-8 calcium fluorescence, CHO RD-HGA16 cells | Trace amine-associated receptor 1 (Homo sapiens), Q96RJ0 | vehicle wells 0%, saturating PEA agonist 100% | activation, % at 3 µM | actives 0.99% (n = 360,000);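 active = activation above the mean activation of all test compounds in the run plus 3 SD, cut at about 38% in these data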
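Repeats: no replicates (n 1) | Material: CHO-derived RD-HGA16 cells with stable Gα16 and human TAAR1 | Technique: Kinetic Fluo-8 calcium fluorescence | Schedule: 17-24 h seeding, 75 min 37 °C dye, 30 min RT | Evaluation: % activation from peak over basal fluorescence ratio, DMSO-to-PEA scaled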
* = called active by the depositor. A selection: hits, their analogues and other compounds. The true share with any hit is near 4.6%.

Screening COc1ccc(-c2csc(NC(=O)CCn3cnc4ccccc4c3=O)n2)cc1OC returned OX1R antag-1 15, TAAR1 antag 55*, CHO parental Ca -15, OX1R antag-2 -9, GPR7 antag -3 and TAAR1 agonist 20.
`O=C(c1ccccc1)C1CCN(C(=O)c2cccs2)CC1` gave OX1R antag-1 11, TAAR1 antag -22, CHO parental Ca -4, OX1R antag-2 -6, GPR7 antag 14 and TAAR1 agonist 3.
Screening Cc1nnc(N/N=C/c2ccc(-c3ccccc3F)o2)n1N returned OX1R antag-1 57*, TAAR1 antag 13, CHO parental Ca -7, OX1R antag-2 -9, GPR7 antag 1 and TAAR1 agonist 5.
For CN(c1cccnc1)c1ccc(NC(=O)Cc2c[nH]c3ccccc23)cc1-c1ccc(F)c(F)c1 the results were TAAR1 antag 24 and TAAR1 agonist 7.
For COc1ccc(CCNC2=CC(=O)N(c3ccc(F)cc3)C2=O)cc1 the results were OX1R antag-1 21, TAAR1 antag -11, CHO parental Ca 39*, OX1R antag-2 -8, GPR7 antag -4 and TAAR1 agonist 22.
Cc1ccc(SC(C)C(=O)NCCC2=CCCCC2)cc1 (stereo not given) was read as OX1R antag-1 8, TAAR1 antag -33, CHO parental Ca -6, OX1R antag-2 -20, GPR7 antag -2 and TAAR1 agonist 0.
CC(=O)N1CCN(c2ccc(N3CCN(Cc4ccccc4)[C@H](C)C3)c(C)c2)[C@@H](C)C1 was read as TAAR1 antag -38 and TAAR1 agonist 2.
`Fc1ccccc1CN1CCCN(C(=S)Nc2cccc(Cl)c2)C1` gave OX1R antag-1 27, TAAR1 antag 10, CHO parental Ca 40*, OX1R antag-2 6, GPR7 antag 2 and TAAR1 agonist 12.
Screening Cc1nc2ccc3[nH]snc3c2n1 returned OX1R antag-1 52*, TAAR1 antag -1, CHO parental Ca 4, OX1R antag-2 5, GPR7 antag 0 and TAAR1 agonist 6.
`Cc1ccc([C@H]2C[C@]34CN(Cc5ccccc5)S(=O)(=O)[C@H]3C[C@H]2O4)cc1` gave TAAR1 antag 1 and TAAR1 agonist 0.
Screening CC(=O)c1cccc(NC(=O)c2cccc(S(=O)(=O)N3CCOCC3)c2)c1 returned OX1R antag-1 9, TAAR1 antag -3, CHO parental Ca -16, OX1R antag-2 -7, GPR7 antag -3 and TAAR1 agonist 1.
For COC(=O)[C@]12CCCCC=C1N(CCC1=CCCCC1)C(=O)[C@H](CC(=O)NCCc1ccccc1OC)C2 the results were TAAR1 antag 40 and TAAR1 agonist 34.
`CCCCCCCCN1C(=O)[C@@H](CC(=O)N2CCOCC2)C[C@@]2(C(=O)OC)C1=C[C@H](C1CCCC1)O[C@@H]2C` gave TAAR1 antag -44 and TAAR1 agonist -2.
`COC(=O)c1cc(NC(=O)CN(c2ccccc2OC)S(=O)(=O)c2ccccc2)ccc1Cl` gave OX1R antag-1 17, TAAR1 antag 51*, CHO parental Ca -10, OX1R antag-2 0, GPR7 antag 13 and TAAR1 agonist 7.
Screening CCN1C(=O)[C@H]2[C@@H](c3ccc(C)cc3)N3C(=O)N(c4cccc(Cl)c4)C(=O)[C@@]3(Cc3ccc(Cl)cc3)[C@H]2C1=O returned OX1R antag-1 56, TAAR1 antag 5, CHO parental Ca -9, OX1R antag-2 4 and TAAR1 agonist 8.
COc1ccc2cc(C(=O)C3CCCN(Cc4cnc(N5CCOCC5)s4)C3)ccc2c1 (stereo not given) was read as OX1R antag-1 34, TAAR1 antag 7, CHO parental Ca -12, OX1R antag-2 -22, GPR7 antag -3 and TAAR1 agonist 40*.
Screening FC(F)(F)c1nc(N2CCCC2)ncc1-c1nnnn1-c1ccccc1 returned OX1R antag-1 25, TAAR1 antag 17, CHO parental Ca 40*, OX1R antag-2 23, GPR7 antag 7 and TAAR1 agonist 8.
For O=C(/C=C/[C@H]1O[C@@H](n2ccc(=O)[nH]c2=O)[C@H](O)[C@@H]1O)NCc1ccc2c(c1)OCO2 the results were TAAR1 antag -5 and TAAR1 agonist 1.
Screening O=C(Nc1cccc2cccnc12)c1ccc(Br)o1 returned OX1R antag-1 75*, TAAR1 antag -10, CHO parental Ca -16, OX1R antag-2 9, GPR7 antag -11 and TAAR1 agonist 7.
Screening O=C(Nc1cccc(C(=O)N2CCOCC2)c1)C1CCCCC1 returned TAAR1 antag -6 and TAAR1 agonist 0.
Cc1ccc(-c2nc3ccc([N+](=O)[O-])cc3[nH]2)cc1 was read as OX1R antag-1 48, TAAR1 antag 0, CHO parental Ca -11, OX1R antag-2 -6, GPR7 antag 54* and TAAR1 agonist 14.
Screening O=C(N[C@@H](Cc1ccccc1)C(=O)OCc1ccccc1)c1nc[nH]c1C(=O)N1CCc2ccccc2C1 returned OX1R antag-1 14, TAAR1 antag 59*, CHO parental Ca 30, OX1R antag-2 31 and TAAR1 agonist 7.
CSc1ccccc1NC(=O)c1cc(-c2cccnc2)nc2ccc(Br)cc12 was read as OX1R antag-1 11, TAAR1 antag 50*, CHO parental Ca -19, OX1R antag-2 -8, GPR7 antag -12 and TAAR1 agonist 4.
`CCCCn1c(CNC(=O)c2cccs2)nc2ccccc21` gave OX1R antag-1 12, TAAR1 antag -7, CHO parental Ca -4, OX1R antag-2 -32, GPR7 antag -14 and TAAR1 agonist 1.
CCCS(=O)(=O)NC(=O)C1(C)CCN(C(=O)c2cccs2)C1 (stereo not given) was read as TAAR1 antag -32 and TAAR1 agonist 3.
Screening Cc1ccc(N=C2NC(=O)/C(=C\c3cccs3)S2)cc1C returned OX1R antag-1 57*, TAAR1 antag 24, CHO parental Ca -28, OX1R antag-2 -22, GPR7 antag 7 and TAAR1 agonist -1.
c1ccc(Nc2nc3ccccc3n3cnnc23)cc1 was read as OX1R antag-1 59*, TAAR1 antag 1, CHO parental Ca -2, OX1R antag-2 5, GPR7 antag -10 and TAAR1 agonist -2.
CC(C)OCC(O)CN1CCC(Cc2ccccc2)CC1 (stereo not given) was read as OX1R antag-1 9, TAAR1 antag -14, CHO parental Ca -3, OX1R antag-2 -4, GPR7 antag -4 and TAAR1 agonist 2.
For Cc1ccc(OCc2nnc(SCc3nc4ccccc4[nH]3)n2Cc2ccco2)cc1 the results were OX1R antag-1 62, TAAR1 antag 36, CHO parental Ca 32*, OX1R antag-2 36, GPR7 antag -2 and TAAR1 agonist 10.

Assay outcomes: PubChem BioAssay, The Scripps Research Institute Molecular Screening Center
